Columns and labels:
[1] = target: T1, Cathepsin K (Homo sapiens, UniProt P43235); experiment: Inhibitory activity against human Cathepsin K
T1 sequence (P43235 whole entry): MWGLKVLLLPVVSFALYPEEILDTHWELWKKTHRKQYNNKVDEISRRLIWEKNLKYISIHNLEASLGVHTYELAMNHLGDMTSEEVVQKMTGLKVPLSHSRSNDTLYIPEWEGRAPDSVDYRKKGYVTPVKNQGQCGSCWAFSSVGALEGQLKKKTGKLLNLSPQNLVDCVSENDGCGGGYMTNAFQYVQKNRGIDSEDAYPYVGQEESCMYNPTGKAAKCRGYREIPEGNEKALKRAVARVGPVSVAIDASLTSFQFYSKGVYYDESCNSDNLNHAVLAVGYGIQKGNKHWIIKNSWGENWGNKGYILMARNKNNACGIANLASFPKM

[2] = target: Cathepsin K (Homo sapiens, UniProt P43235); experiment: Inhibitory activity against humanized rabbit Cathepsin K
[3] = target: Cathepsin (B and K) (Homo sapiens) (UniProt P43235+P07858); experiment: Selectivity for Cathepsin B over Cathepsin K; type: protein assay
[4] = target: Cathepsin (S and K) (Homo sapiens) (UniProt P25774+P43235); experiment: Selectivity for Cathepsin S over Cathepsin K; type: protein assay
[5] = target: Cathepsin (L and K) (Homo sapiens) (UniProt P43235+P07711); experiment: Selectivity for Cathepsin L over Cathepsin K; type: protein assay
[6] = Oral bioavailability in rats at 10 mL/kg, po; type: ADME, organism-based; conditions: Sprague-Dawley, rat, in vivo
How it was run: (§1)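 Single compounds given orally as suspensions in 1% methocel to animals fasted overnight, dosed in the morning. Oral dosing volumes were 10 mL/kg for rats, 5 mL/kg for dogs and 1 mL/kg for monkeys. Intravenous comparison dosing went via the jugular vein in PEG-200/H₂O (3:2) at 1 mL/kg. Plasma was sampled at regular intervals, precipitated with 1.5 volumes of acetonitrile, centrifuged and analysed by LC-MS.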

[7] = Plasma clearance in rat at 10 mL/kg, po; type: ADME, organism-based; conditions: Sprague-Dawley; how it was run: as §1
[8] = Half life in rat at 10 mL/kg, po; type: ADME, organism-based; conditions: Sprague-Dawley, in vivo; how it was run: as §1
[9] = target: T2, Cathepsin K (Oryctolagus cuniculus, UniProt P43236); experiment: Inhibitory activity against rabbit Cathepsin K
T2 sequence (P43236 whole entry): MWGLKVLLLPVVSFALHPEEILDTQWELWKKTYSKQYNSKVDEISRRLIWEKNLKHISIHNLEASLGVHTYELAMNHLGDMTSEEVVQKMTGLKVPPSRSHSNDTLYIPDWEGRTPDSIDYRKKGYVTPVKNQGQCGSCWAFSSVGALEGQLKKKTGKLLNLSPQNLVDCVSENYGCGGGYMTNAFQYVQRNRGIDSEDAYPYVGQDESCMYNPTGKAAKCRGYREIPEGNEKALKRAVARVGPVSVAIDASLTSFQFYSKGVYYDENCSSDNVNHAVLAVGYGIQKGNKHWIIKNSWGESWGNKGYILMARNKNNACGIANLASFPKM

[10] = Plasma clearance in rat at 1 mL/kg, iv; conditions: Sprague-Dawley
[11] = Half life in rat at 1 mL/kg, iv; conditions: Sprague-Dawley, in vivo
[12] = Plasma clearance in dog at 5 mL/kg, po; type: ADME, organism-based, Canis lupus familiaris; how it was run: as §1
[13] = Plasma clearance in squirrel monkey at 1 mL/kg, po; type: ADME, organism-based, Saimiri sciureus; how it was run: as §1
[14] = Half life in dog at 5 mL/kg, po; type: ADME, organism-based, Canis lupus familiaris; conditions: in vivo; how it was run: as §1
[15] = species on record: Oryctolagus cuniculus; experiment: Effect on degradation of collagen in bovine bone by rabbit osteoclast; type: functional
[16] = Half life in squirrel monkey at 1 mL/kg, po; type: ADME, organism-based, Saimiri sciureus; conditions: in vivo; how it was run: as §1
[17] = Oral bioavailability in squirrel monkey at 1 mL/kg, po; type: ADME, organism-based, Saimiri sciureus; conditions: in vivo; how it was run: as §1
[18] = Oral bioavailability in dogs at 5 mL/kg, po; type: ADME, organism-based, Canis lupus familiaris; conditions: dog, in vivo; how it was run: as §1

| Structure (SMILES) | IC50 [2] [nM] | Selectivity ratio [3] | Selectivity ratio [4] | Selectivity ratio [5] | also measured |
| --- | --- | --- | --- | --- | --- |
| N#CCNC(=O)[C@@H]1CCCC[C@@H]1SCc1ccccc1 (racemic) | – | – | – | – | IC50 [1]: 280 nM |
| N#CCNC(=O)[C@@H]1CCCC[C@H]1CSc1ccc(Cl)cc1Cl (mixture of isomers) | 110 | – | – | – | – |
| CSc1ccc(-c2ccccc2C2CCC(F)CC2C(=O)NCC#N)cc1 (racemic; form 1) [listing 1 of 2 here] | – | > 2400 | 1500 | 1600 | – |
| N#CCNC(=O)[C@@H]1CCCC[C@H]1CSc1ccc(Br)cc1 (racemic) | 33 | > 3100 | > 3100 | 71 | – |
| N#CCNC(=O)C1CC(F)(F)CCC1c1ccccc1-c1ccc(F)cc1 (racemic) | 36 | – | – | – | bioavailability [6]: 26%; CL/F [7]: 37 mL/min/kg; half-life [8]: 4.5 h; IC50 [9]: 9.2 nM |
| N#CCNC(=O)[C@@H]1CCCC[C@H]1CSc1cccc(F)c1 (racemic) | 350 | – | – | – | – |
| N#CCNC(=O)[C@@H]1CCCC[C@H]1CSc1cccc(N)c1 (racemic) | 700 | – | – | – | – |
| N#CCNC(=O)[C@@H]1CCCC[C@H]1CSc1nc2ccccc2s1 (racemic) | 200 | – | – | – | – |
| COc1ccc(SC[C@@H]2CCCC[C@H]2C(=O)NCC#N)cc1 (racemic) | 28 | > 3500 | 960 | 810 | – |
| N#CCNC(=O)[C@@H]1CCCC[C@H]1CSc1cc(Cl)c(Cl)cc1Cl (racemic) | 460 | – | – | – | – |
| N#CCNC(=O)[C@@H]1CCCC[C@H]1CSc1ccc(O)cc1 (racemic) | 21 | 880 | 110 | 1700 | – |
| N#CCNC(=O)[C@@H]1CCCC[C@H]1CSc1ccc(I)cc1 (relative stereo) | 17 | > 5800 | > 5800 | 52 | – |
| N#CCNC(=O)[C@@H]1CCCC[C@H]1CSc1ccc(N)cc1 (mixture of isomers) | 100 | > 990 | 120 | 350 | – |
| N#CCNC(=O)[C@@H]1CCCC[C@H]1CSc1cc(Cl)ccc1Cl (racemic) | 150 | – | – | – | – |
| N#CCNC(=O)[C@@H]1CCCC[C@H]1CSc1ccccc1 (racemic) | 172 | 31 | 28 | 150 | IC50 [1]: 140 nM |
| N#CCNC(=O)[C@@H]1CCCC[C@H]1CSc1nc2ccccc2o1 (racemic) | 480 | – | – | – | – |
| N#CCNC(=O)[C@@H]1CCCC[C@H]1CSc1cccc(Cl)c1 (mixture of isomers) | 200 | – | – | – | – |
| N#CCNC(=O)[C@@H]1CCCC[C@H]1CSc1nnc(-c2ccncc2)o1 (relative stereo) | 950 | – | – | – | – |
| CSc1ccc(-c2ccccc2[C@@H]2CCCC[C@H]2C(=O)NCC#N)cc1 (racemic) | 2.6 | > 3800 | > 3800 | 2800 | clearance [10]: 35 mL/min/kg; half-life [11]: 0.733 h |
| CSc1ccc(-c2ccccc2C2CCC(Cl)(Cl)CC2C(=O)NCC#N)cc1 (racemic) | 0.58 | > 17000 | 52 | 450 | bioavailability [6]: 75%; CL/F [7]: 51 mL/min/kg; half-life [8]: 3.1 h; IC50 [9]: 0.59 nM |
| CSc1ccc(SC[C@@H]2CCCC[C@H]2C(=O)NCC#N)cc1 (racemic) | 4.2 | > 24000 | 3200 | 2200 | – |
| N#CCNC(=O)[C@@H]1CCCC[C@H]1CS(=O)(=O)c1ccc(OC(F)(F)F)cc1 (racemic) | – | – | – | – | clearance [10]: 42 mL/min/kg; half-life [11]: 0.333 h |

| Structure (SMILES) | IC50 [2] [nM] | Selectivity ratio [3] | Selectivity ratio [4] | Selectivity ratio [5] | also measured |
| --- | --- | --- | --- | --- | --- |
| N#CCNC(=O)[C@@H]1CCCC[C@H]1CSc1cccc(O)c1 | 330 | – | – | – | – |
| CSc1ccc(-c2ccccc2[C@@H]2CCC(F)(F)C[C@H]2C(=O)NCC#N)cc1 | 0.28 | > 36000 | 940 | 780 | CL/F [12]: 3.6 mL/min/kg; CL/F [13]: 17 mL/min/kg; bioavailability [6]: 39%; half-life [14]: 15 h; IC50 [15]: 16 nM; half-life [16]: 8.8 h; CL/F [7]: 8.7 mL/min/kg; bioavailability [17]: 78%; bioavailability [18]: 55%; half-life [8]: 3.5 h; IC50 [9]: 0.32 nM |
| N#CCNC(=O)[C@@H]1CCCC[C@H]1SCc1ccccc1 (racemic) | – | – | – | – | IC50 [1]: 52 nM |
| N#CCNC(=O)C1(NC(=O)c2ccccc2)CCCCC1 | – | – | – | – | IC50 [1]: 78 nM |
| N#CCNC(=O)[C@@H]1CCCC[C@H]1CSc1nccs1 (racemic) | 490 | – | – | – | – |
| CSc1ccc(S(=O)(=O)C[C@@H]2CCCC[C@H]2C(=O)NCC#N)cc1 (mixture of isomers) | 5 | 2000 | 1800 | 740 | clearance [10]: 38 mL/min/kg; half-life [11]: 0.0833 h |
| Cc1ccc(SC[C@@H]2CCCC[C@H]2C(=O)NCC#N)cc1 (racemic) | 100 | 380 | 180 | 110 | – |
| CSc1ccc(-c2ccccc2C2CCC(F)CC2C(=O)NCC#N)cc1 (racemic; form 1) [listing 2 of 2 here] | 4.2 | – | – | – | CL/F [13]: 21 mL/min/kg; bioavailability [6]: 88%; half-life [16]: 0.8 h; CL/F [7]: 25 mL/min/kg; bioavailability [17]: 28%; half-life [8]: 1.5 h; IC50 [9]: 3.7 nM |
| N#CCNC(=O)C1=CCCCC1 | – | – | – | – | IC50 [1]: 3400 nM |
| CSc1ccc(-c2ccccc2C2CCC(F)CC2C(=O)NCC#N)cc1 (racemic; form 2) [listing 1 of 2 here] | – | > 2700 | 180 | 2000 | – |
| CSc1ccc(-c2ccccc2C2CCC(F)(F)CC2C(=O)NCC#N)cc1 (racemic) | 0.46 | > 120000 | 1100 | 880 | bioavailability [6]: 53%; CL/F [7]: 15 mL/min/kg; half-life [8]: 3.5 h; IC50 [9]: 0.5 nM |
| COc1cccc(SC[C@@H]2CCCC[C@H]2C(=O)NCC#N)c1 (racemic) | 370 | – | – | – | – |
| N#CCNC(=O)[C@@H]1CCCC[C@H]1CSc1cc(Cl)cc(Cl)c1 (racemic) | 280 | – | – | – | – |
| N#CCNC(=O)[C@@H]1CCCC[C@H]1c1ccccc1-c1ccc(F)cc1 (racemic) | – | – | – | – | clearance [10]: 50 mL/min/kg; half-life [11]: 0.75 h |
| CSc1ccc(-c2ccccc2[C@H]2CCC(F)(F)C[C@@H]2C(=O)NCC#N)cc1 | 7.1 | – | – | – | IC50 [9]: 9.2 nM |
| CSc1ccc(-c2ccccc2C2CCC(F)CC2C(=O)NCC#N)cc1 (racemic; form 2) [listing 2 of 2 here] | 3.7 | – | – | – | IC50 [9]: 12 nM |
| N#CCNC(=O)[C@@H]1CCCC[C@H]1CSc1ccc(Cl)cc1 (racemic) | 30 | > 3400 | 330 | 120 | – |
| N#CCNC(=O)[C@@H]1CCCC[C@H]1CSc1ccc(F)cc1 (mixture of isomers) | 30 | 145 | 35 | 120 | – |
| N#CCNC(=O)[C@@H]1CCCC[C@H]1CSc1ncccn1 (racemic) | 990 | – | – | – | – |
| N#CCNC(=O)[C@@H]1CCCC[C@H]1CSc1ncc[nH]1 (relative stereo) | 410 | – | – | – | – |
| N#CCNC(=O)[C@@H]1CCCC[C@H]1CSc1cccc(Br)c1 (mixture of isomers) | 150 | – | – | – | – |
